Results on 5 compounds are retold here after ChEMBL document CHEMBL1687761.

Data set [1] has as its system CO/N=C(\C(=O)N[C@@H]1C(=O)N2C(C(=O)[O-])=C(C[N+]3(C)CCCC3)CS[C@H]12)c1csc(N)n1. Kind of data set: (§1) Ratio of Kcat to Km for Escherichia coli BL21(DE3) VIM-2 W87A mutant beta-lactamase by spectrophotometer.
Data set [2] concerns C[C@@H](O)[C@H]1C(=O)N2C(C(=O)O)=C(SCCNC=N)C[C@H]12. Described as §1.
The subject of data set [3] is CO/N=C(\C(=O)N[C@@H]1C(=O)N2C(C(=O)[O-])=C(C[N+]3(C)CCCC3)CS[C@H]12)c1csc(N)n1. Nature of the data set: (§2) Activity of Escherichia coli BL21(DE3) VIM-2 W87A mutant beta-lactamase by spectrophotometer.
In data set [4] the test system is C[C@@H](O)[C@H]1C(=O)N2C(C(=O)O)=C(SCCNC=N)C[C@H]12. The description is as §2.
Data set [5] has as its system Escherichia coli. Nature of the data set: Ratio of Kcat to Km for Escherichia coli XL1-Blue VIM-2 A64W mutant beta-lactamase by spectrophotometer. The method in brief: (§3)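 Mutant enzyme expressed in E. coli BL21(DE3) in autoinducing ZYP-5052 medium. Purified by anion exchange at pH 7.2, then high-resolution anion exchange at pH 9.2, plus gel filtration in 50 mM HEPES-50 μM ZnSO4 pH 7.5 where needed. Identity confirmed by tryptic peptide mass fingerprint. Steady-state kinetics on β-lactam substrates were run under the conditions used for wild-type VIM-2.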

The subject of data set [6] is Escherichia coli. Nature of the data set: Ratio of Kcat to Km for Escherichia coli XL1-Blue wild-type IMP-1 beta-lactamase by spectrophotometer.
Data set [7] deals with Escherichia coli. Kind of data set: Activity of Escherichia coli XL1-Blue wild-type IMP-1 beta-lactamase by spectrophotometer.
Data set [8] has as its system Escherichia coli. Kind of data set: Activity of Escherichia coli XL1-Blue VIM-2 A64W mutant beta-lactamase by spectrophotometer. In a few lines: as §3
The test system of data set [9] is Escherichia coli. Nature of the data set: Ratio of Kcat to Km for Escherichia coli XL1-Blue IMP-1 W64A mutant beta-lactamase by spectrophotometer.
The test system of data set [10] is Escherichia coli. Kind of data set: Activity of Escherichia coli XL1-Blue IMP-1 W64A mutant beta-lactamase by spectrophotometer.
Data set [11] deals with Metallo-beta-lactamase (Escherichia coli), Q5U7L7 [W87F]. Kind of data set: Activity of beta-lactamase VIM-2 W87F mutant expressed in Escherichia coli XL1-Blue isolated from 3.8 hrs grown culture. In a few lines:
(§4)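 E. coli XL-1 carrying pLBII-VIM-2 (wild-type or W87F) was grown and sampled at the stated times, with cell density read as A600. Imipenem hydrolysis in crude cell extracts was read spectrophotometrically in 10 mM HEPES pH 7.5 with 50 μM ZnSO4 and 150 μM imipenem. Activity was normalized to cell density. Values are means of three independent measurements.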

Data set [12] shares this test system. Nature of the data set: Activity of beta-lactamase VIM-2 W87F mutant expressed in Escherichia coli XL1-Blue isolated from 3.3 hrs grown culture. The method in brief:
as §4

For data set [13] the test system is unchanged. Nature of the data set: (§5) Activity of beta-lactamase VIM-2 W87F mutant expressed in Escherichia coli XL1-Blue isolated from […] grown culture.
Data set [14] shares this test system. The data set is described as §5. The source holds these as a separate data set.
Data set [15] has the same test system. Described as §5. This is another data set of the same source.
The test system is the same in data set [16]. Nature of the data set: Activity of beta-lactamase VIM-2 W87F mutant expressed in Escherichia coli XL1-Blue isolated from 1.2 hrs grown culture. The method in brief: (§6)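 Imipenem-hydrolyzing activity in crude cell extracts of E. coli XL-1 carrying pLBII-VIM-2 or pLBII-VIM-2-W87F. Read spectrophotometrically with 150 μM imipenem in 10 mM HEPES (pH 7.5) plus 50 μM ZnSO4. Activity normalized to culture density (A600). Means of three independent measurements.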

The test system is the same in data set [17]. Nature of the data set: Activity of beta-lactamase VIM-2 W87F mutant expressed in Escherichia coli XL1-Blue isolated from 0.5 hrs grown culture. In a few lines: as §4
Data set [18] has as its target Metallo-beta-lactamase (Escherichia coli) (UniProt Q5U7L7). Kind of data set: Activity of beta-lactamase VIM-2 in Escherichia coli XL1-Blue isolated from 6 hrs grown culture. In a few lines:
as §4

Data set [19] has the same target. Nature of the data set: Activity of beta-lactamase VIM-2 in Escherichia coli XL1-Blue isolated from 5 hrs grown culture. The method in brief:
as §4

For data set [20] the target is unchanged. Kind of data set: Activity of beta-lactamase VIM-2 in Escherichia coli XL1-Blue isolated from 4.3 hrs grown culture. In a few lines:
as §6

Data set [21] shares this target. Nature of the data set: Activity of beta-lactamase VIM-2 in Escherichia coli XL1-Blue isolated from 3.8 hrs grown culture. The method in brief:
as §4

Data set [22] shares this target. Kind of data set: Activity of beta-lactamase VIM-2 in Escherichia coli XL1-Blue isolated from 3.3 hrs grown culture. The method in brief:
as §4

Data set [23] shares this target. Kind of data set: (§7) Activity of beta-lactamase VIM-2 in Escherichia coli XL1-Blue isolated from […] grown culture.
Data set [24] shares this target. Described as §7. The source holds these as a separate data set.
Data set [25] has the same target. The data set is described as §7. This is another data set of the same source.
Data set [26] has the same target. Kind of data set: Activity of beta-lactamase VIM-2 in Escherichia coli XL1-Blue isolated from 1.2 hrs grown culture. In a few lines: as §6
Data set [27] shares this target. Nature of the data set: Activity of beta-lactamase VIM-2 in Escherichia coli XL1-Blue isolated from 0.5 hrs grown culture. The method in brief: as §4
Data set [28] relates to Metallo-beta-lactamase (Escherichia coli), Q5U7L7 [W87F]. Kind of data set: Activity of beta-lactamase VIM-2 W87F mutant expressed in Escherichia coli XL1-Blue isolated from 4.3 hrs grown culture. The method in brief:
as §6

The test system is the same in data set [29]. Kind of data set: Activity of beta-lactamase VIM-2 W87F mutant expressed in Escherichia coli XL1-Blue isolated from 5.0 hrs grown culture. The method in brief: as §4
Data set [30] shares this test system. Nature of the data set: Activity of beta-lactamase VIM-2 W87F mutant expressed in Escherichia coli XL1-Blue isolated from 6.0 hrs grown culture. In a few lines:
as §4

On to “Metallo-beta-lactamase (Escherichia coli) (from UniProt Q5U7L7) W87A”, for which the figures for the kcat/Km in data set [1] and in data set [2] were 0.012 µM⁻¹ s⁻¹ and 5.4 µM⁻¹ s⁻¹, respectively. The results for the Michaelis-Menten constant (Km) in [3] and in [4] were greater than 350 µM and 22 µM, respectively. Moreover, the kcat (in general, the maximal rate divided by the concentration of active sites) in [3] was greater than 4.5 s⁻¹; in [4] it was 119 s⁻¹.
`C[C@@H](O)[C@H]1C(=O)N2C(C(=O)O)=C(S[C@@H]3CN[C@H](C(=O)N(C)C)C3)[C@H](C)[C@H]12`: the kcat/Km (usually the turnover number divided by the Michaelis constant) came to 3 µM⁻¹ s⁻¹ in data set [5] and 0.5 µM⁻¹ s⁻¹ in [6]. Further, the values for the Michaelis-Menten constant (Km) in data set [7] and in data set [8] were 10 µM and 2 µM, respectively. Further, the figures for the turnover number (kcat) in [7] and in data set [8] were 5 s⁻¹ and 6 s⁻¹, respectively.
Consider `CC(=O)OCC1=C(C(=O)O)N2C(=O)[C@@H](NC(=O)Cc3cccs3)[C@H]2SC1`, for which the figures for the specificity constant (kcat/Km) in data set [9], in data set [5] and in [6] were 0.31 µM⁻¹ s⁻¹, 22 µM⁻¹ s⁻¹ and 6.4 µM⁻¹ s⁻¹, respectively. Besides, the Km (usually the concentration of substrate that gives half-maximal velocity) in data set [10] was greater than 500 µM; in data set [7] it was 5 µM; in [8] it was 6 µM. Moreover, the catalytic constant (kcat) was greater than 250 s⁻¹ in data set [10], 32 s⁻¹ in [7] and 135 s⁻¹ in data set [8].
Consider `O=C(Cc1cccs1)N[C@@H]1C(=O)N2C(C(=O)O)=C(/C=C/c3ccc([N+](=O)[O-])cc3[N+](=O)[O-])CS[C@H]12`, for which the kcat/Km in [9] was 4.3 µM⁻¹ s⁻¹; in [5], 27 µM⁻¹ s⁻¹; in data set [6], 14 µM⁻¹ s⁻¹. In addition, the Michaelis constant (Km) is 160 µM in [10], 8.2 µM in data set [7] and 10 µM in [8]. The kcat was determined as 700 s⁻¹ in [10], 130 s⁻¹ in data set [7] and 270 s⁻¹ in data set [8].
As for `C[C@@H](O)[C@H]1C(=O)N2C(C(=O)O)=C(SCCNC=N)C[C@H]12`, the Activity in data set [11] is 4.7 nmol/mL/min; in [12] it was less than 2.7 nmol/mL/min; in data set [13], less than 2.7 nmol/mL/min; in data set [14] it was less than 2.7 nmol/mL/min; in data set [15] it was less than 2.7 nmol/mL/min; in [16], less than 2.7 nmol/mL/min. In addition, the Activity in data set [17] was less than 2.7 nmol/mL/min; in data set [18], 380 nmol/mL/min; in data set [19], 330 nmol/mL/min; in [20] it was 270 nmol/mL/min; in data set [21] it was 240 nmol/mL/min; in [22], 170 nmol/mL/min. Besides, the Activity was 110 nmol/mL/min in data set [23]; 39 nmol/mL/min in data set [24]; 30 nmol/mL/min in data set [25]; less than 2.7 nmol/mL/min in [26]; less than 2.7 nmol/mL/min in data set [27]; 4.7 nmol/mL/min in data set [28]. The results for the Activity in [29] and in data set [30] were 7.9 nmol/mL/min and 9.5 nmol/mL/min, respectively. Further, the results for the kcat/Km in [9], in data set [5] and in [6] were 0.55 µM⁻¹ s⁻¹, 2.9 µM⁻¹ s⁻¹ and 2.7 µM⁻¹ s⁻¹, respectively. Further, the Km came out at 120 µM in [10], 25 µM in [7] and 21 µM in data set [8]. Besides, the kcat turned out to be 67 s⁻¹ in data set [10], 68 s⁻¹ in data set [7] and 60 s⁻¹ in data set [8].
